From ChEMBL document CHEMBL1833971, “Towards rational design of cannabinoid receptor 1 (CB1) antagonists for peripheral selectivity” (Bioorg Med Chem Lett, 2011)

Tests used:
Cannabinoid receptor 1 [1] = target: T1, Cannabinoid receptor 1 (Homo sapiens, UniProt P21554); assay: Antagonist activity at human CB1 receptor transfected in CHO-K1 cells co-expressing G-alpha-q16 protein assessed as inhibition of G-alpha-q16 protein-mediated intracellular calcium mobilization; type: functional, cell-based
T1 sequence (P21554 whole entry): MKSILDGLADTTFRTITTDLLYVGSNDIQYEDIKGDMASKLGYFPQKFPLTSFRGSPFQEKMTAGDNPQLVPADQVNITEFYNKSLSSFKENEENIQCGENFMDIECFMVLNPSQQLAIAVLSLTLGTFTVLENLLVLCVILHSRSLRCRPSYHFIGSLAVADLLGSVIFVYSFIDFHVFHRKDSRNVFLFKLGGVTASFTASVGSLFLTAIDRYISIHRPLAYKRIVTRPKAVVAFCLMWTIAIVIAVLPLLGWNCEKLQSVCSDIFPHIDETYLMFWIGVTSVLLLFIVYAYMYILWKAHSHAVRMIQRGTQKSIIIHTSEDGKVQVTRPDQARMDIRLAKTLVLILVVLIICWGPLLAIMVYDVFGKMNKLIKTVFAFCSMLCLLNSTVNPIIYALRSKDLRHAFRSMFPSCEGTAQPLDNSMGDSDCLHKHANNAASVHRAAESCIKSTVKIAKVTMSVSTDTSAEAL

Cannabinoid receptor 1 [2] = target: T1, Cannabinoid receptor 1; assay: Displacement of [3H]-CP55940 from human CB1 receptor expressed in CHO-K1 cells after 1 hr by liquid scintillation spectrometry; type: cell-based
Cannabinoid receptor 1 [3] = target: T1, Cannabinoid receptor 1; assay: Displacement of [3H]-SR141716A from human CB1 receptor expressed in CHO-K1 cells after 1 hr by liquid scintillation counting; type: cell-based
Cannabinoid receptor 2 = Cannabinoid receptor 2 (Homo sapiens, UniProt P34972); assay: Displacement of [3H]-CP55940 from human CB2 receptor expressed in CHO-K1 cells after 1 hr by liquid scintillation spectrometry; type: cell-based
Sequence of Cannabinoid receptor 2 (P34972 whole entry): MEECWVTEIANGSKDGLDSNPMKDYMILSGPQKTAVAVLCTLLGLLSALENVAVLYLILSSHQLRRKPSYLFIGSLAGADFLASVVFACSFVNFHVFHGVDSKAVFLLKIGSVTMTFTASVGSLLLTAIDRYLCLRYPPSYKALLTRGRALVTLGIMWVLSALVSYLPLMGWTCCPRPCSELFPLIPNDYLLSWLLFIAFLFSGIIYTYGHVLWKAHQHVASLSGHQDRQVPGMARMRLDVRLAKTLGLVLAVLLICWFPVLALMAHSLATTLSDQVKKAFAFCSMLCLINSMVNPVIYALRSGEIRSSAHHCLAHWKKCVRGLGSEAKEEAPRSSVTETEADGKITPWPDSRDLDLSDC
In short: (§1)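 Membranes from CHO-K1 cells over-expressing CB1 or CB2 used for [3H]CP55940 displacement, giving Ki at each receptor. Selectivity taken as the comparison of the CB2 and CB1 Ki values.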

Homo sapiens = species on record: Homo sapiens; assay: Selectivity ratio of Ki for human CB2 receptor to Ki for human CB1 receptor; in short: as §1
MDCK = assay: Permeability from apical to basolateral side of MDR1 transfected MDCK cells at 3.16 uM after 1 hr by LC/MS analysis; type: ADME, cell-based, Canis lupus familiaris; conditions: dog
In short: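 MDCK-mdr1 cells grown on filters for 4 days to confluence. Compound added apically at 3.16 μM, incubated 1 hr at 37°C. Apical-to-basal transport quantified by mass spectrometry in MRM mode, tuned per compound by infusion.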

Row | SMILES | Ke (Cannabinoid receptor 1 [1]) [µM] | Ki (Cannabinoid receptor 1 [2]) [nM] | Ki (Cannabinoid receptor 1 [3]) [nM] | Ki (Cannabinoid receptor 2) [nM] | Ratio Ki (Homo sapiens) | permeability (MDCK) [%]
1 | Cc1c(C(=O)NCCCN(C)CCCNS(C)(=O)=O)nn(-c2ccc(Cl)cc2Cl)c1-c1ccc(Cl)cc1 | 5.34 | – | – | – | – | –
2 | Cc1c(C(=O)NCc2ccc(CNS(N)(=O)=O)cc2)nn(-c2ccc(Cl)cc2Cl)c1-c1ccc(Cl)cc1 | 0.376 | – | – | – | – | –
3 | Cc1c(C(=O)NCc2cccc(CNS(C)(=O)=O)c2)nn(-c2ccc(Cl)cc2Cl)c1-c1ccc(Cl)cc1 | 2.83 | – | – | – | – | –
4 | Cc1c(C(=O)NCCCCCCCNS(N)(=O)=O)nn(-c2ccc(Cl)cc2Cl)c1-c1ccc(Cl)cc1 | 0.304 | 49 | 20 | 1010 | 21 | –
5 | Cc1c(C(=O)NC[C@H]2CC[C@@H](CNS(N)(=O)=O)CC2)nn(-c2ccc(Cl)cc2Cl)c1-c1ccc(Cl)cc1 | – | – | – | 1790 | – | < 1
6 | Cc1c(C(=O)NCC2CCC(CNS(C)(=O)=O)CC2)nn(-c2ccc(Cl)cc2Cl)c1-c1ccc(Cl)cc1 (mixture of isomers) | – | 55 | 11 | 900 | – | –
7 | Cc1c(C(=O)NCc2cccc(CNS(N)(=O)=O)c2)nn(-c2ccc(Cl)cc2Cl)c1-c1ccc(Cl)cc1 | 4.2 | – | – | – | – | –
8 | Cc1c(C(=O)NC[C@H]2CC[C@@H](CNS(C)(=O)=O)CC2)nn(-c2ccc(Cl)cc2Cl)c1-c1ccc(Cl)cc1 | – | 36 | 8 | 960 | – | < 1
9 | Cc1c(C(=O)NCCCCCCCNS(C)(=O)=O)nn(-c2ccc(Cl)cc2Cl)c1-c1ccc(Cl)cc1 | – | – | – | 780 | – | –
10 | Cc1c(C(=O)Nc2ccc(C)[n+](C)c2)nn(-c2ccc(Cl)cc2Cl)c1-c1ccc(Cl)cc1 | – | 1700 | 786 | 2270 | 1.3 | –
11 | Cc1c(C(=O)Nc2cc[n+]([O-])cc2)nn(-c2ccc(Cl)cc2Cl)c1-c1ccc(Cl)cc1 | 1.39 | 294 | 61 | 4520 | 15 | –
12 | Cc1c(C(=O)NCc2ccc(CNS(C)(=O)=O)cc2)nn(-c2ccc(Cl)cc2Cl)c1-c1ccc(Cl)cc1 | 2.93 | – | – | – | – | –
13 | Cc1c(C(=O)Nc2ccncc2)nn(-c2ccc(Cl)cc2Cl)c1-c1ccc(Cl)cc1 | – | 56 | 13 | 1740 | 31 | –
14 | Cc1c(C(=O)NCC2CCC(CNS(N)(=O)=O)CC2)nn(-c2ccc(Cl)cc2Cl)c1-c1ccc(Cl)cc1 (mixture of isomers) | – | – | – | 2310 | – | –
15 | Cc1ccc(NC(=O)c2nn(-c3ccc(Cl)cc3Cl)c(-c3ccc(Cl)cc3)c2C)cn1 | – | 102 | 26 | 4010 | 39 | –
